Source: ChEMBL document CHEMBL2203144, “Synthesis and evaluation of antimicrobial activity of 4H-pyrimido[2,1-b]benzothiazole, pyrazole and benzylidene derivatives of curcumin” (Eur J Med Chem, 2012)
Calls of active or inactive are those of the source. The rule behind the calls is not given here.

Columns and labels:
Aspergillus niger [1] = assay: Antifungal activity against Aspergillus niger after 72 hrs by broth dilution method; assay type: functional
Summary of the method: (§1)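 Compounds and fluconazole reference were dissolved in acetone at 120 µM/mL and serially diluted to 20–0.315 µM/mL. 10 µL compound plus 10 µL fungal culture broth added to 150 µL Sabouraud dextrose medium per well. Optical density recorded, then incubated 72 h at 28 °C. MIC95 taken from absence of turbidity. Acetone-at-same-dilution solvent control.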

[2] = Cytotoxicity against human L123 cells after 48 hrs by MTT assay; assay type: cell-based
Summary of the method: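 MTT assay. 2×10³ cells per well in MEM + 10% FBS, attached 24 h, then treated at 5, 10, 20, 50 and 100 µM/mL for 48 h; controls received medium with 0.2% DMSO. Duplicate treatments. Cells PBS-washed, given MTT (stock 1 mg/mL) for 4 h at 37 °C. Formazan dissolved in DMSO, read at 590 nm. IC50 is the concentration reducing viability by 50%.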

Aspergillus fumigatus [3] = assay: Antifungal activity against Aspergillus fumigatus after 72 hrs by broth dilution method; assay type: functional; summary of the method: as §1
Escherichia coli = assay: Antibacterial activity against Escherichia coli ATCC 35218 after 24 hrs by broth microdilution method; assay type: functional
Summary of the method: (§2)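 Microwell broth dilution in brain heart infusion broth (nutrient broth adjusted to pH 7.0). Inoculum from 16 h cultures, adjusted to 0.5 McFarland (1.5 × 10⁸ CFU/mL). 10 µL compound (serial dilutions 20 down to 0.625 or 0.312 µM/mL) plus 10 µL culture added to 150 µL broth. Incubated 24 h at 37 °C. MIC95 is the lowest concentration with no turbidity. Ciprofloxacin reference; inoculum and broth controls.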

Aspergillus flavus [4] = assay: Antifungal activity against Aspergillus flavus after 72 hrs by broth dilution method; assay type: functional; summary of the method: as §1
Aspergillus niger [5] = assay: Antifungal activity against Aspergillus niger after 72 hrs by agar disk diffusion method; assay type: functional
Summary of the method: (§3)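 Sterile filter-paper discs dipped in the acetone dilutions of compound (20–0.315 µM/mL), then dried to remove acetone. Sabouraud dextrose agar plates spread with 1 mL fungal culture. Discs placed aseptically; one drug-free disc served as growth control; fluconazole reference. Plates incubated upright 72 h at 28 °C. Zone of inhibition measured in mm with a scale.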

Pseudomonas aeruginosa = assay: Antibacterial activity against Pseudomonas aeruginosa ATCC 23564 after 24 hrs by broth microdilution method; assay type: functional; summary of the method: as §2
Bacillus cereus = assay: Antibacterial activity against Bacillus cereus MTCC 7350 after 24 hrs by broth microdilution method; assay type: functional; summary of the method: as §2
Staphylococcus aureus = assay: Antibacterial activity against Staphylococcus aureus ATCC 11632 after 24 hrs by broth microdilution method; assay type: functional; summary of the method: as §2
Providencia rettgeri = assay: Antibacterial activity against Providencia rettgeri DRDE after 24 hrs by broth microdilution method; assay type: functional; summary of the method: as §2
Salmonella typhi = assay: Antibacterial activity against Salmonella typhi ATCC 15499 after 24 hrs by broth microdilution method; assay type: functional, Salmonella enterica subsp. enterica serovar Typhi
Summary of the method: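 Broth microdilution in brain heart infusion broth in microwells. Inoculum was prepared from 16 h cultures adjusted to the 0.5 McFarland standard (1.5 × 10⁸ CFU/mL). Compounds were serially diluted from 20 down to 0.625 µM/mL and added to the broth, followed by the bacterial culture. Plates were incubated 24 h at 37 °C, with optical density read. MIC95 was the lowest concentration giving no turbidity. Inoculum and broth controls were included.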

Aspergillus flavus [6] = assay: Antifungal activity against Aspergillus flavus after 72 hrs by agar disk diffusion method; assay type: functional; summary of the method: as §3
Aspergillus fumigatus [7] = assay: Antifungal activity against Aspergillus fumigatus after 72 hrs by agar disk diffusion method; assay type: functional; summary of the method: as §3

Row | SMILES | MIC95 (Aspergillus niger [1]) | IC50 [2] [uM/ml] | MIC95 (Aspergillus fumigatus [3]) | MIC95 (Escherichia coli) | MIC95 (Aspergillus flavus [4]) | inhibition zone (IZ) (Aspergillus niger [5]) | MIC95 (Pseudomonas aeruginosa) | MIC95 (Bacillus cereus) [uM/ml] | MIC95 (Staphylococcus aureus) [uM/ml] | MIC95 (Providencia rettgeri) | MIC95 (Salmonella typhi) [uM/ml] | inhibition zone (IZ) (Aspergillus flavus [6]) | inhibition zone (IZ) (Aspergillus fumigatus [7]) | MIC95 (Salmonella typhi; Salmonella enterica subsp. enterica serovar Typhi)
1 | COc1cc(/C=C/C(=O)C(=Cc2ccc(N(C)C)cc2)C(=O)/C=C/c2ccc(O)c(OC)c2)ccc1O | 5 uM/ml | > 100 | 1.25 uM/ml | inactive | inactive | 15 mm | 1.25 uM/ml | 0.625 | 5 | inactive | 2.5 | inactive | 20 mm | –
2 | COc1cc(/C=C/C(=O)C2=C(/C=C/c3ccc(O)c(OC)c3)N=C3Sc4ccccc4N3C2c2ccccc2)ccc1O (configuration not stated) | inactive | > 100 | inactive | inactive | inactive | inactive | 10 uM/ml | 5 | 20 | 20 uM/ml | 20 | inactive | inactive | –
3 | COc1cc(/C=C/c2cc(/C=C/c3ccc(O)c(OC)c3)n(-c3ccc([N+](=O)[O-])cc3[N+](=O)[O-])n2)ccc1O | 2.5 uM/ml | > 100 | inactive | inactive | 1.25 uM/ml | 17 mm | inactive | 1.25 | 1.25 | inactive | 2.5 | 20 mm | inactive | –
4 | COc1cc(/C=C/C(=O)C2=C(/C=C/c3ccc(O)c(OC)c3)N=C3Sc4ccccc4N3C2c2ccccc2O)ccc1O (configuration not stated) | inactive | 50 | inactive | inactive | inactive | inactive | 20 uM/ml | 5 | 20 | inactive | – | inactive | inactive | inactive
